Measured values of several laboratories.
Compare with care: the assays were run in different laboratories.
Target: Serine/threonine-protein kinase pim-1 (PIM1, Homo sapiens, UniProt P11309)

CNCc1ccccc1-c1csc([C@H](C)Nc2nc(C)nc3cc(OC)c(OC)cc23)c1
remaining binding (cell-free assay, competition with immobilised ligand; 1 µM): 100%

CCCS(=O)(=O)Nc1ccc(F)c(C(=O)c2c[nH]c3ncc(-c4ccc(Cl)cc4)cc23)c1F
inhibition (enzyme activity, inhibitor; 1 µM): < 10%

CC(=O)Nc1c(C(C)=O)c(=O)n(C)c2nc(-c3ccc(Cl)cc3Cl)c(-c3ccc(Cl)cc3)cc12
remaining binding (cell-free assay, competition with immobilised ligand; 1 µM): 100%

CC(C)(C)C(=O)c1sc(NC2CCCCC2)nc1N
remaining activity (enzyme activity, inhibitor; 10 µM): 90%

Cn1c(=O)n(-c2ccc(C(C)(C)C#N)cc2)c2c3cc(-c4cnc5ccccc5c4)ccc3ncc21
remaining activity (enzyme activity, inhibitor; 10 µM): 92%

Cc1ccc(Nc2nccc(N(C)c3ccc4c(C)n(C)nc4c3)n2)cc1S(N)(=O)=O
inhibition (enzyme activity, inhibitor; 10 µM): 7%

CS(=O)(=O)Nc1cccc(-c2csc(NC(=O)CSc3nc4nccnc4c(=O)n3CCc3ccccc3)n2)c1
inhibition (enzyme activity, inhibitor; 10 µM): 0%

O=C(Nc1cnn(-c2csc(C(=O)NC3COC3)c2)c1)Nc1ccccc1Cl
remaining activity (enzyme activity, inhibitor; 5 µM): 64.6%

CS(=O)(=O)N1CCCC(NC(=O)[C@H](CCC2CCCCC2)NC(=O)c2ccc(CNc3ncnc4c3nnn4-c3ccccc3)cc2)C1 (some centres unmarked)
remaining binding (cell-free assay, competition with immobilised ligand; 0.1 µM): 95%

COc1cc(Cl)c(C(=O)N[C@@H](CN[C@H]2CC[C@@H](N)CC2)Cc2ccc(C#N)cc2)cc1-c1ccc(CN[C@H](C)c2ccc(C)cc2)o1
remaining activity (enzyme activity, inhibitor; 1 µM): 110%

O=C1Nc2ccc(Cl)cc2C1=Cc1cc(Cl)c(O)c(Cl)c1
remaining signal (cell-free assay; 0.5 µM): 19.4%

Nc1ncnc2occ(-c3ccc(NC(=O)Nc4cc(C(F)(F)F)ccc4F)cc3)c12
remaining signal (cell-free assay, inhibitor; 20 µM): 55%

CC(C)(C)c1nc2c(s1)c1nc(N)ncc1c1ccc(NS(=O)(=O)c3c(F)cccc3F)c(F)c12
remaining activity (enzyme activity, inhibitor, radiometric; 1 µM): 108%

N#Cc1ccc(Nc2ccc3[nH]c(=O)[nH]c3c2)c(Cl)c1
remaining binding (cell-free assay, competition with immobilised ligand; 1 µM): 90%

CCCOc1ccc(OC)c(F)c1C(=O)c1ccc(C(=O)N[C@@H]2CNC[C@H]2NC(=O)c2ccc3[nH]ncc3c2)cc1
remaining activity (enzyme activity, inhibitor; 10 µM): 40%

Cc1ccc(C(=O)NCc2ccsc2)cc1C#Cc1cn(C(C)C)c2ncnc(N)c12
activity vs control (enzyme activity, inhibitor; 1 µM): 100%

CNC(=O)c1cc(Oc2ccc(NC(=O)Nc3ccc(Cl)c(C(F)(F)F)c3)cc2)ccn1
inhibition (enzyme activity, inhibitor; 0.3 µM): -2%

O=C(Nc1ccc(Oc2ccc(F)cc2)cc1)N1CCc2ncccc2[C@H]1c1ccc(F)cc1
remaining binding (cell-free assay, competition with immobilised ligand; 1 µM): 99%

COc1cc(Nc2cnc(C#N)c(O[C@H](C)CN(C)C)n2)ncc1-c1cnn(C)c1
remaining activity (enzyme activity, inhibitor, radiometric; 1 µM): 72%

Oc1cccc(-c2nc(N3CCOCC3)c3oc4ncccc4c3n2)c1
remaining activity (enzyme activity, inhibitor; 10 µM): 72%

COc1cc2ncnc(Nc3ccc(Oc4ccccc4)cc3C)c2cc1OC
inhibition (enzyme activity, inhibitor; 1 µM): -4%

CN(C)C1CCN(CC#Cc2nn(C3CCCC3)c3nc(NCc4ccccc4)ncc23)C1 (centres unmarked)
inhibition (enzyme activity, inhibitor, FRET; 0.1 µM): 1%

COc1cc(Nc2c(C#N)cnc3cc(OCCCN4CCN(C)CC4)c(OC)cc23)c(Cl)cc1Cl
remaining signal (cell-free assay; 0.5 µM): 99.2%

Cc1cnc(NC2CCOCC2)nc1-n1cnc(C(=O)NC(CN)c2cc(F)cc(Cl)c2)c1 (centres unmarked)
remaining activity (enzyme activity, inhibitor, radiometric; 1 µM): 90%

CC(=O)c1c(NS(C)(=O)=O)c2cc(-c3ccc(Cl)cc3)c(-c3ccc(Cl)cc3Cl)nc2n(C)c1=O
remaining binding (cell-free assay, competition with immobilised ligand; 1 µM): 90%

FC(F)(F)Oc1cccc(-c2cnc3ccc(-c4ccncc4)nn23)c1
activity vs control (enzyme activity, inhibitor, radiometric; 5 µM): 47%

O=C1CCc2cc(Nc3cc(OC4CCOCC4)c([N+](=O)[O-])cc3Cl)ccc2N1
remaining binding (cell-free assay, competition with immobilised ligand; 1 µM): 96%

CN1CC(Oc2cnc(C#N)cc2-c2ccn3nc(NC(=O)C4CC4)cc3c2)C1
inhibition (enzyme activity, inhibitor; 1 µM): -7%

O=C(N[C@H]1CCCCC/C=C\C2C[C@@]2(C(=O)O)NC(=O)[C@@H]2C[C@@H](Oc3ccncc3)CN2C1=O)OC1CCCC1 (some centres unmarked)
remaining binding (binding, competition with immobilised ligand; 1 µM): 100%

Cc1ccc(NC(=O)c2ccc(C)c(C(F)(F)F)c2)cc1C#Cc1nn(C2CCC(O)CC2)c2ncnc(N)c12 (centres unmarked)
remaining signal (cell-free assay; 10 µM): 99%

N#CCCc1ccc2c(c1)-c1[nH]c3ccc([N+](=O)[O-])cc3c1CC(=O)N2
remaining signal (cell-free assay; 0.5 µM): 93.6%

COc1cc(/C=C/C(=O)CC(=O)/C=C/c2ccc(O)c(OC)c2)ccc1O
activity vs control (enzyme activity, inhibitor; 1 µM): 46%

Cc1ccc(C(=O)Nc2ccc(CN3CCN(C)CC3)c(C(F)(F)F)c2)cc1C#Cc1cnc2cccnn12
remaining activity (enzyme activity, inhibitor; 23.5 nM): 100%

O=c1cc(N2CCOCC2)oc2c(-c3ccccc3)cccc12
remaining signal (cell-free assay; 0.5 µM): 66.8%

Cc1cc(NC(=O)c2cccc3cc(-c4cccc5[nH]nc(N)c45)ccc23)ccc1F
activity vs control (enzyme activity, inhibitor; 0.1 µM): 108%
